How the values were obtained:
WspR = WspR (Pseudomonas aeruginosa, UniProt Q9HXT9); experiment: EnzChek pyrophosphate assay; assay type: biochemical
In short: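 C-terminally 6×His-tagged WspR is expressed in E. coli BL21(DE3) in LB with 100 μg ml−1 ampicillin at 37 °C, then induced at A600 1.0 with 1 mM IPTG at 18 °C for 12–16 h. Cells are sonicated and the protein is purified by IMAC (500 mM imidazole elution), then Superdex 200 SEC in 25 mM Tris-HCl pH 7.4, 100 mM NaCl, 1 mM DTT. Pyrophosphate released from GTP-to-c-di-GMP conversion is read by EnzChek.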

tDGC-R158A = tDGC-R158A (Thermotoga maritima, UniProt Q9X2A8, R158A); experiment: EnzChek pyrophosphate assay; assay type: biochemical; details: substrate GTP
In short: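 C-terminally 6×His-tagged T. maritima tDGC-R158A is expressed in E. coli BL21(DE3) with kanamycin at 37 °C and induced at OD600 0.8 with 0.8 mM IPTG at 25 °C for 4 h. It is French-press lysed and purified on Ni-NTA with a 20–500 mM imidazole gradient in Tris-HCl pH 8.0. Pyrophosphate from GTP conversion is read by a high-throughput-adapted EnzChek assay, giving % inhibition versus untreated enzyme.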

CC(=O)c1c(O)c(C)c(O)c(Cc2c(O)c3c(c(C(=O)/C=C/c4ccccc4)c2O)OC(C)(C)C=C3)c1O [LP 1062, (E)-1-[6-[(3-acetyl-2,4,6-trihydroxy-5-methylphenyl)methyl]-5,7-dihydroxy-2,2-dimethyl-2H-1-benzopyran-8-yl]-3-phenyl-2-propen-1-one] was tested. Which IC50 (WspR) did it give?
The IC50 was 73.1 µM.

How did the IC50 (WspR) turn out when CCOc1ccc(/C=N/NC(=O)c2cc(O)c(O)c(O)c2)cc1CN1CC2CC(C1)c1cccc(=O)n1C2 (stereo not drawn) [LP 3134, N′-((1E)-{4-ethoxy-3-[(8-oxo-1,5,6,8-tetrahydro-2H-1,5-methanopyrido[1,2-a][1,5]diazocin-3(4H)-yl)methyl]phenyl}methylene)-3,4,5-trihydroxybenzohydrazide] was run?
The IC50 was 44.9 µM.

What about the “% Inhibition of tDGC-R158A” value (tDGC-R158A; 100 µM) of the same molecule?
Its value is 72.1%.

How did the IC50 (WspR) turn out when Cc1cc2c(C(C)C)c(O)c(O)c(C=O)c2c(O)c1-c1c(C)cc2c(C(C)C)c(O)c(O)c(C=O)c2c1O [LP 3145, 1,1′,6,6′,7,7′-hexahydroxy-5,5′-diisopropyl-3,3′-dimethyl-2,2′-binaphthalene-8,8′-dicarbaldehyde] was run?
The IC50 was 70.9 µM.

With CN(CCCn1c2c(c(=O)[nH]c1=O)CSCC2)S(=O)(=O)c1ccc(N)cc1 [LP 4010] as the molecule, how does the IC50 (WspR) read?
Its IC50 is 102 µM.

What about the “% Inhibition of tDGC-R158A” value (tDGC-R158A; 200 µM) of the same molecule?
Its value is 20.5%.
